Data on 14 molecules can be found in paper PMC6448791 (Journal of natural products, 2017).

Data set [1] concerns SMMC-771 (hepatocellular carcinoma). Nature of the data set: MTT cytotoxicity assay, SMMC-7721. It is filed as cell-based, human. The method, boiled down:
(§1)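 Cells kept in RPMI-1640 with 10% FBS, penicillin and streptomycin at 37 °C under 5% CO2. Seeded at 5 × 10^4 cells/mL and pre-incubated 24 h. Exposed to test compound at preset concentrations for 48 h. MTT (0.5 mg/mL) added for 4 h, formazan dissolved in DMSO, A490 read. Inhibition % = (ODc − ODt)/ODc × 100. Cisplatin as positive control.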

Data set [2] deals with rabbit erythrocytes. Nature of the data set: Hemolytic assay. It is filed as cell-based. The conditions noted are these: for HD50 (concentration inducing 50% of erythrocyte hemolysis): 37 °C, 60 min, PBS pH 7.4; for fold lower hemolytic toxicity than 1: HD50 relative to compound 1, rabbit erythrocytes.
Data set [3] has as its system BGC-823 (gastric carcinoma). Nature of the data set: MTT cytotoxicity assay, BGC-823. It is filed as cell-based, human. The method, boiled down: as §1
The test system of data set [4] is PARP, pro-caspase-3, pro-caspase-9, pro-caspase-8. Nature of the data set: Western blot of apoptosis-related proteins. It is filed as cell-based. The method, boiled down: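 A549 cells treated with test compound for 24 h beside untreated control. Lysed in 100 mM Tris-Cl pH 6.8, 4% SDS, 20% glycerol, 200 mM β-mercaptoethanol, 1 mM PMSF plus aprotinin, then spun 12000g for 15 min at 4 °C. Protein measured by BCA, run on 10–15% SDS-PAGE and moved to PVDF. Primary antibodies overnight at 4 °C, HRP secondary, ECL detection; lamin A probed.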
In general terms: A western blot detects proteins with antibodies after separation by electrophoresis.

In data set [5] the test system is all five tested human cancer cell lines. Nature of the data set: SRB cytotoxicity, all five tested human cancer cell lines. It is filed as cell-based. Particulars: read-out: IC50 against all five tested human cancer cell lines. The method, boiled down: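 ATCC-sourced lines grown in RPMI-1640 with 10% FBS at 37 °C, 5% CO2. Seeded at 3–5 × 10^3 cells/well in medium already containing graded test compound, then 72 h exposure. Fixed with cold 50% TCA for 30 min, stained with 0.04% SRB for 30 min, bound dye taken up in 10 mM Tris base, A515 read.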

Data set [6] deals with A549 human lung cancer cell line. Nature of the data set: SRB cytotoxicity assay, A549. It is filed as cell-based.
In data set [7] the test system is erythrocytes. Particulars: cited from earlier work.
[8] abbreviates: Homo sapiens, SMMC-7721, read-out: IC50 SMMC-771.
[9] abbreviates: Homo sapiens, BGC-823, read-out: IC50 BGC-823.
The mark [10] stands for this setting: 24 h treatment, compared to controls.
[11] abbreviates: as the concentration of 14 increased.

Values joined by “and” are separate entries in the source; they are usually repeats but may differ in a detail not shown here. Equal values may be shown once. Read-outs that look alike come from different tables or passages of the source.

A word on the IC50: it is the concentration needed to halve the response being measured. Consider `C[C@@H]1O[C@@H](O[C@H]2[C@H](O[C@H]3CC[C@@]4(C)[C@@H](CC[C@]5(C)[C@@H]4C(=O)C=C4[C@@H]6CC(C)(C)CC[C@]6(C(=O)O)CC[C@]45C)[C@]3(C)CO)OC[C@H](O[C@@H]3O[C@H](CO)[C@@H](O)[C@H](O)[C@H]3O)[C@@H]2O)[C@H](O)[C@H](O)[C@H]1O` [compound 4, 3β,23-Dihydroxy-11-oxo-olean-12-en-28-oic acid-3-O-α-L-rhamnopyranosyl-(1→2)-[β-D-gluco-pyranosyl-(1→4)]-α-L-arabinopyranoside], for which the half-maximal inhibitory concentration (IC50) in data set [1] (setting [8]) and in data set [3] (setting [9]) was more than 10 µM throughout. Besides, the “HD50 (concentration inducing 50% of erythrocyte hemolysis)” value in data set [2] (rabbit erythrocytes) was 239 µM and 239 ± 22.2 µM.
Turning to `C[C@@H]1O[C@@H](O[C@H]2[C@H](O[C@H]3CC[C@@]4(C)[C@@H](CC[C@]5(C)[C@@H]4C(=O)C=C4[C@@H]6CC(C)(C)CC[C@]6(C(=O)NCC(=O)O)CC[C@]45C)[C@]3(C)CO)OC[C@H](O[C@@H]3O[C@H](CO)[C@@H](O)[C@H](O)[C@H]3O)[C@@H]2O)[C@H](O)[C@H](O)[C@H]1O` [compound 7, 3β,23-Dihydroxy-11-oxo-olean-12-en-28-(glycine)oic acid-3-O-α-L-rhamnopyranosyl-(1→2)-[β-D-glucopyranosyl-(1→4)]-α-L-arabinopyranoside], the IC50 in data set [1] (setting [8]) and in data set [3] (setting [9]) was more than 10 µM in each case. Moreover, the “HD50 (concentration inducing 50% of erythrocyte hemolysis)” value in data set [2] (rabbit erythrocytes) is 290−308 μM and 290 ± 27.0 μM.
`C[C@@H]1O[C@@H](O[C@H]2[C@H](O[C@H]3CC[C@@]4(C)[C@@H](CC[C@]5(C)[C@@H]4CC(=O)[C@@H]4[C@@H]6CC(C)(C)CC[C@]6(C(=O)O)CC[C@]45C)[C@]3(C)CO)OC[C@H](O[C@@H]3O[C@H](CO)[C@@H](O)[C@H](O)[C@H]3O)[C@@H]2O)[C@H](O)[C@H](O)[C@H]1O` [compound 9, 3β,23-Dihydroxy-12-oxo-olean-28-oic acid-3-O-a-L-rhamnopyranosyl-(1→2)-[β-D-glucopyranosyl-(1→4)]-a-L-arabinopyranoside]: the IC50 in data set [1] (setting [8]) and in data set [3] (setting [9]) was more than 10 µM in each case. Moreover, the “fold lower hemolytic toxicity than 1” value in data set [2] was “at least 10 fold”. For the same molecule, the “HD50 (concentration inducing 50% of erythrocyte hemolysis)” value in data set [2] (rabbit erythrocytes) is 73.1 µM and 73.1 ± 9.0 µM.
For the molecule `C[C@@H]1O[C@@H](O[C@H]2[C@H](O[C@H]3CC[C@@]4(C)[C@@H](CC[C@]5(C)[C@@H]4CC(=O)[C@]46OC(=O)[C@@]7(CCC(C)(C)C[C@H]74)CC[C@@]56C)[C@]3(C)CO)OC[C@H](O[C@@H]3O[C@H](CO)[C@@H](O)[C@H](O)[C@H]3O)[C@@H]2O)[C@H](O)[C@H](O)[C@H]1O` [compound 10, 3β,23-Dihydroxy-12-oxo-olean-28-oic acid-28,13β-lactone-3-O-α-L-rhamnopyranosyl-(1→2)-[β-D-glucopyranosyl-(1→4)]-α-L-arabinopyranoside], the IC50 in data set [1] (setting [8]) and in data set [3] (setting [9]) was more than 10 µM each time. Further, in data set [2], the “fold lower hemolytic toxicity than 1” value is recorded as approximately 50 fold. In addition, in data set [2] (rabbit erythrocytes), the “HD50 (concentration inducing 50% of erythrocyte hemolysis)” value was 290 μM and 290−308 μM and 290 ± 25.5 μM.
As to `C[C@@H]1O[C@@H](O[C@H]2[C@H](O[C@H]3CC[C@@]4(C)[C@@H](CC[C@]5(C)[C@@H]4C[C@H](O)[C@]46OC(=O)[C@@]7(CCC(C)(C)C[C@H]74)CC[C@]65C)[C@]3(C)CO)OC[C@H](O[C@@H]3O[C@H](CO)[C@@H](O)[C@H](O)[C@H]3O)[C@@H]2O)[C@H](O)[C@H](O)[C@H]1O` [compound 11, 33β,12α,23-Trihydroxyolean-28-oic acid 28,13β-lactone-3-O-α-3L3-rhamnopyranosyl-(1→32)-[β-3D3-glucopyranosyl-(1→34)]-α-3L3-arabinopyranoside], the IC50 in data set [1] (setting [8]) and in data set [3] (setting [9]) was more than 10 µM each time. Also, in data set [2], the “fold lower hemolytic toxicity than 1” value is approximately 50 fold. Besides, the “HD50 (concentration inducing 50% of erythrocyte hemolysis)” value in data set [2] (rabbit erythrocytes) was 308 μM and 290−308 μM and 308 ± 24.2 μM.
As for `CC(=O)OC[C@@]1(C)[C@@H]2CC[C@]3(C)[C@H](CC=C4[C@@H]5CC(C)(C)CC[C@]5(C(=O)O)CC[C@]43C)[C@@]2(C)CC[C@@H]1OC(C)=O` [compound 12, 3β,23-Diacetoxyolean-12-en-28-oic acid], the “HD50 (concentration inducing 50% of erythrocyte hemolysis)” value in data set [2] (rabbit erythrocytes) was more than 500 µM.
For `CCOC(=O)CNC(=O)[C@]12CCC(C)(C)C[C@H]1C1=CC[C@@H]3[C@@]4(C)CC[C@H](OC(C)=O)[C@@](C)(COC(C)=O)[C@@H]4CC[C@@]3(C)[C@]1(C)CC2` [compound 13, 3β,23-Diacetoxyolean-12-en-N-[glycineethyl ester]-28-formamide], in data set [2] (rabbit erythrocytes), the “HD50 (concentration inducing 50% of erythrocyte hemolysis)” value is more than 500 µM.
As for `CCOC(=O)CCCNC(=O)[C@]12CCC(C)(C)C[C@H]1C1=CC[C@@H]3[C@@]4(C)CC[C@H](OC(C)=O)[C@@](C)(COC(C)=O)[C@@H]4CC[C@@]3(C)[C@]1(C)CC2` [compound 14, 3β,23-Diacetoxyolean-12-en-N-[4-aminobutanoic acid ethyl ester]-28-formamide], in data set [4] (setting [10]), the “expression of pro-caspase-3” value is on record as “decreased”, the “expression of pro-caspase-8” value is on record as “decreased” and the “expression of pro-caspase-9” value is given as “decreased”. In data set [4] (setting [11]), the “expression of PARP” value was “decreased” and the “expression of cleaved PARP” value was “increased”. Further, the “HD50 (concentration inducing 50% of erythrocyte hemolysis)” value in data set [2] (rabbit erythrocytes) is more than 500 µM. Besides, the IC50 in data set [5] fell in the range of 2.8 to 8.6 µM.
For the molecule `CCOC(=O)CCCCCNC(=O)[C@]12CCC(C)(C)C[C@H]1C1=CC[C@@H]3[C@@]4(C)CC[C@H](OC(C)=O)[C@@](C)(COC(C)=O)[C@@H]4CC[C@@]3(C)[C@]1(C)CC2` [compound 15, 3β,23-Diacetoxyolean-12-en-N-[6-aminocaproic acid ethyl ester]-28-formamide], in data set [2] (rabbit erythrocytes), the “HD50 (concentration inducing 50% of erythrocyte hemolysis)” value is more than 500 µM.
As to `CC1(C)CC[C@]2(C(=O)NCC(=O)O)CC[C@]3(C)C(=CC[C@@H]4[C@@]5(C)CC[C@H](O)[C@@](C)(CO)[C@@H]5CC[C@]43C)[C@@H]2C1` [compound 16, 3β,23-Dihydroxyolean-12-en-28-(glycine)oic acid amide], the “HD50 (concentration inducing 50% of erythrocyte hemolysis)” value in data set [2] (rabbit erythrocytes) is more than 500 µM.
On the same count and under the same terms, for `CC1(C)CC[C@]2(C(=O)NCCCC(=O)O)CC[C@]3(C)C(=CC[C@@H]4[C@@]5(C)CC[C@H](O)[C@@](C)(CO)[C@@H]5CC[C@]43C)[C@@H]2C1` [compound 17, 3β,23-Dihydroxyolean-12-en-28-(4-aminobutanoic acid)oic acid amide] the value was more than 500 µM; for `CC1(C)CC[C@]2(C(=O)NCCCCCC(=O)O)CC[C@]3(C)C(=CC[C@@H]4[C@@]5(C)CC[C@H](O)[C@@](C)(CO)[C@@H]5CC[C@]43C)[C@@H]2C1` [compound 18, 3β,23-Dihydroxyolean-12-en-28-(6-aminocaproic acid)oic acid amide], more than 500 µM.
Consider `CC1(C)CC[C@]2(C(=O)O)CC[C@]3(C)C(=CC[C@@H]4[C@@]5(C)CC[C@H](O)[C@@](C)(CO)[C@@H]5CC[C@]43C)[C@@H]2C1` [hederagenin, reference compound], for which, in data set [2] (rabbit erythrocytes), the “hemolytic toxicity (in words)” value is given as “low hemolytic toxicity” and the “HD50 (concentration inducing 50% of erythrocyte hemolysis)” value is more than 200 µM. Besides, the “cytotoxicity toward A549 cancer cells (in words)” value in data set [6] was “inactive”.
“hederagenin 3-O-α-L-rhamnopyr-anosyl-(1→2)-[β-D-glucopyranosyl-(1→4)]-α-L-arabinopyrano-side [compound 1]”: the IC50 in data set [1] (read-out: IC50 SMMC-771, MTT assay) came to 4.4 µM; in data set [3] (read-out: IC50 BGC-823, MTT assay) it was 7.2 µM. For the same molecule, the “HD50 (hemolytic toxicity)” value in data set [7] is 6.3 µM. For the same molecule, the “HD50 (concentration inducing 50% of erythrocyte hemolysis)” value in data set [2] (rabbit erythrocytes) was 6.3 µM and 6.3 ± 0.58 µM.
